The text below walks through data of ChEMBL document CHEMBL1134791, “2- and 3-substituted 1,4-naphthoquinone derivatives as subversive substrates of trypanothione reductase and lipoamide dehydrogenase from Trypanosoma cruzi: synthesis and correlation between redox cycling activities and in vitro cytotoxicity” (J Med Chem, 2001).

The target of test [1] is Trypanothione reductase (Trypanosoma cruzi, UniProt P28593). Description: Inhibitory activity against Trypanosoma cruzi trypanothione disulfide reductase, assay in presence of 57 uM T(S)2. The essentials:
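Assay contained 250 µM NADPH, 57 µM T(S)₂, inhibitor at 0.3–50 µM and 1% DMSO final. Started with enzyme; NADPH loss followed at 340 nm. IC50 in duplicate.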

Test [2] deals with Trypanosoma brucei. Kind of test: In vitro antiparasitic activity against Trypanosoma brucei was tested by sigmoidal regression analysis. The class given is functional. The note with it: read-out: ED50 (the source's name). The essentials: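 T. b. brucei S427 bloodstream trypomastigotes at 2 × 10⁵/mL in HMI-18 medium, in triplicate, with a 3-fold dilution series starting at 30 µM. Incubated 3 days at 37 °C in 5% CO₂. Pentamidine served as positive control. Viability read by tetrazolium colorimetric assay on day 3. ED50 by sigmoidal regression.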

For test [3], the system named is Trypanosoma cruzi. Description: In vitro antiparasitic activity against Trypanosoma cruzi was tested by sigmoidal regression analysis. The class given is functional. The note with it: read-out: ED50 (the source's name). The essentials:
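Mouse peritoneal macrophages (female CD1, starch-elicited, harvested 24 h) infected with L. donovani amastigotes (strain MHOM/ET/67/L82, hamster spleen) or T. cruzi Y-strain trypomastigotes (5:1, from MDCK overlay). Infected cells exposed to a 3-fold dilution series in quadruplicate for 5 days (L. donovani) or 3 days (T. cruzi). Giemsa-stained slides scored for % macrophages cleared of amastigotes versus untreated cultures. ED50 by sigmoidal regression.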

Molecules are shown by their SMILES. pEC50, pIC50: −log10 of the molar value.

Chain of Trypanothione reductase (P28593 whole entry): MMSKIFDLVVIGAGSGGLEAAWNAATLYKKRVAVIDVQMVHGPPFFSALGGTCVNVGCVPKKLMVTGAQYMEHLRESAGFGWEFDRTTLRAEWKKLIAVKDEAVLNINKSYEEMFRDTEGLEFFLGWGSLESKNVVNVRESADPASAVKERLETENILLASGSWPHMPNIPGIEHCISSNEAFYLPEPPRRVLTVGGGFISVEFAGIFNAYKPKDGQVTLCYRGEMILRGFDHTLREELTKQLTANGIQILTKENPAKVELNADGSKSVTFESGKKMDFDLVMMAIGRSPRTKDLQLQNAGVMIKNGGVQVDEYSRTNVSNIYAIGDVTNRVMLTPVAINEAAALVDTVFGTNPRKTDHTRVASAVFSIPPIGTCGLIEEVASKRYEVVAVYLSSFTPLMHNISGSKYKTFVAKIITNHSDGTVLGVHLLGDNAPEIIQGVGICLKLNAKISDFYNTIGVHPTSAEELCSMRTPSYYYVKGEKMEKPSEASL

As a reminder, the pIC50 is the negative decadic logarithm of the IC50, by convention in mol/L. `CC1=C(CCCCC(=O)O)C(=O)c2ccccc2C1=O`: the negative-log IC50 (pIC50) in test [1] is below 4.30. Also, the pEC50 in test [2] was below 3.96; in test [3], 4.36.
For `CC1=C(CCCCC(=O)O)C(=O)c2c(O)cccc2C1=O`, in that order: below 4.30, below 5.00 and 4.38.
As to `CC1=C(CCCCCC(=O)O)C(=O)c2c(O)cccc2C1=O`, the pIC50 in test [1] was below 4.30. In addition, the pEC50 in test [2] is below 5.48; in test [3] it was 4.49.
For `CC1=C(CCCNC(=O)OC(C)(C)C)C(=O)c2c(O)cccc2C1=O`, the negative-log IC50 (pIC50) in test [1] is below 4.60. Besides, the pEC50 in test [2] is 6.22; in test [3], 5.43.
On to `O=C(O)CCCCCC1=C(CCCCCC(=O)O)C(=O)c2ccccc2C1=O`, for which the negative-log IC50 (pIC50) in test [1] was below 4.30. Besides, the pEC50 is 4.32 in test [2] and below 4.13 in test [3].
As to `CC1=C(CCCCC(=O)NCCCN2CCN(CCCNC(=O)CCCCC3=C(C)C(=O)c4cccc(O)c4C3=O)CC2)C(=O)c2c(O)cccc2C1=O`, in test [1], the negative-log IC50 (pIC50) was 5.60. In addition, the values for the pEC50 in test [2] and in test [3] were below 5.89 and 4.76, respectively.
For `CN1CCN(CCCNC(=O)CCC2=C(CCC(=O)NCCCN3CCN(C)CC3)C(=O)c3c(O)cccc3C2=O)CC1`, the pIC50 in test [1] was below 4.30. The pEC50 was 4.67 in test [2] and below 4.30 in test [3].
For the compound `O=C(O)CCCCC1=C(CCCCC(=O)O)C(=O)c2c(O)cccc2C1=O`, in test [1], the pIC50 was below 4.30. Besides, the pEC50 in test [2] is below 4.10; in test [3], 4.10.
As to `CC1=C(CCCC(=O)NCCCCNCCCNC(=O)CCCC2=C(C)C(=O)c3cccc(O)c3C2=O)C(=O)c2c(O)cccc2C1=O`, the pIC50 in test [1] is 5.64. Besides, the pEC50 in test [2] was below 5.35; in test [3] it was 4.34.
In the case of `CC1=C(NCCCC/N=C2/C(=O)c3ccccc3C(O)=C2C)C(=O)c2ccccc2C1=O`, the pIC50 in test [1] is below 4.24. Also, the pEC50 in test [2] and in test [3] was below 4.90 throughout.
Regarding `CC1=C(CCC(=O)N2CCN(C)CC2)C(=O)c2c(O)cccc2C1=O`, the pIC50 in test [1] is 4.30. The pEC50 was 4.28 in test [2] and below 4.06 in test [3].
On to `CC1=C(NCCCN2CCN(CCCN)CC2)C(=O)c2ccccc2C1=O`, for which the pIC50 in test [1] is 5.22. Also, the pEC50 in test [3] was below 4.90.
For the compound `CC1=C(CCCCC(=O)NCCCCNCCCNC(=O)CCCCC2=C(C)C(=O)c3cccc(O)c3C2=O)C(=O)c2c(O)cccc2C1=O`, the pIC50 in test [1] was 5.77. The pEC50 is below 5.82 in test [2] and 5.40 in test [3].
`CC1=C(CCCCCNC(=O)OC(C)(C)C)C(=O)c2c(O)cccc2C1=O`: the pIC50 in test [1] was below 4.60. In addition, the pEC50 in test [2] was 5.60; in test [3] it was 4.88.
With `CC1=C(CCCC(=O)NCCCNCCCNC(=O)CCCC2=C(C)C(=O)c3cccc(O)c3C2=O)C(=O)c2c(O)cccc2C1=O`, in test [1], the pIC50 is 5.70. Also, the pEC50 was below 5.34 in test [2] and 4.33 in test [3].
Take `CC1=C(CCCCCC(=O)NCCCCNCCCNC(=O)CCCCCC2=C(C)C(=O)c3cccc(O)c3C2=O)C(=O)c2c(O)cccc2C1=O`: the pIC50 in test [1] was 5.80. In addition, the pEC50 was 6.52 in test [2] and 4.61 in test [3].
Turning to `CC1=C(CCCCNC(=O)OC(C)(C)C)C(=O)c2c(O)cccc2C1=O`, the negative logarithm of the IC50 (pIC50) in test [1] was below 4.60. Also, the pEC50 in test [2] is 5.85; in test [3] it was 5.15.
Consider `CC1=C(CCCC(=O)N2CCN(C)CC2)C(=O)c2ccccc2C1=O`, for which the pEC50 in test [2] is 5.04; in test [3], 4.57.
On to `CC1=C(CCCCCNC(=O)OC(C)(C)C)C(=O)c2ccccc2C1=O`, for which the pIC50 in test [1] is below 4.30. Moreover, the pEC50 in test [2] was 5.57; in test [3], 5.37.
In the case of `CC1=C(CCCCC(=O)NCCCNCCCNC(=O)CCCCC2=C(C)C(=O)c3ccccc3C2=O)C(=O)c2ccccc2C1=O`, the pIC50 in test [1] was 4.73. Further, the pEC50 in test [2] is 4.82; in test [3], 4.35.
As to `O=C(O)CCCC1=C(CCCC(=O)O)C(=O)c2c(O)cccc2C1=O`, the pIC50 in test [1] was below 4.30. Besides, the pEC50 was 4.21 in test [2] and below 4.06 in test [3].
On to `CC1=C(NCCCNCCCN)C(=O)c2ccccc2C1=O`, for which the pIC50 in test [1] is 4.92. Further, the pEC50 in test [2] and in test [3] was below 4.90 in each case.
`CC1=C(CCNC(=O)OC(C)(C)C)C(=O)c2ccccc2C1=O`: the pIC50 in test [1] was below 4.30. Besides, the values for the pEC50 in test [2] and in test [3] were 6.05 and 5.02, respectively.
As to `CC1=C(CCCCNC(=O)OC(C)(C)C)C(=O)c2ccccc2C1=O`, the pIC50 in test [1] is below 4.60. For the same compound, the values for the pEC50 in test [2] and in test [3] were below 5.52 and 4.98, respectively.
For `O=C(O)CCC1=C(CCC(=O)O)C(=O)c2c(O)cccc2C1=O`, in test [1], the pIC50 is below 4.30. Besides, the pEC50 is 4.23 in test [2] and below 4.03 in test [3].
As for `CC1=C(CCC(=O)NCCCNCCCNC(=O)CCC2=C(C)C(=O)c3cccc(O)c3C2=O)C(=O)c2c(O)cccc2C1=O`, the pIC50 in test [1] is 5.72. The pEC50 in test [2] was 5.77; in test [3] it was 4.89.
On to `CC1=C(CCC(=O)NCCCNCCCNC(=O)CCC2=C(C)C(=O)c3ccccc3C2=O)C(=O)c2ccccc2C1=O`, for which the pIC50 in test [1] was 5.30. The pEC50 in test [2] was 5.35; in test [3] it was 4.33.
On to `CC1=C(CCCCCC(=O)NCCCNCCCNC(=O)CCCCCC2=C(C)C(=O)c3cccc(O)c3C2=O)C(=O)c2c(O)cccc2C1=O`, for which the pIC50 in test [1] is 5.70. For the same compound, the pEC50 in test [2] was below 5.85; in test [3], 5.52.
Consider `CC1=C(CCC(=O)NCCCCNCCCNC(=O)CCC2=C(C)C(=O)c3cccc(O)c3C2=O)C(=O)c2c(O)cccc2C1=O`, for which the pIC50 in test [1] is 5.54. In addition, the pEC50 is 4.86 in test [2] and 4.34 in test [3].
Regarding `CC1=C(CCCC(=O)O)C(=O)c2ccccc2C1=O`, in test [1], the pIC50 is below 4.30.
Regarding `CN1CCN(C(=O)CCC2=C(CCC(=O)N3CCN(C)CC3)C(=O)c3c(O)cccc3C2=O)CC1`, in test [1], the pIC50 is below 4.30. Also, the pEC50 in test [2] was 4.65; in test [3], below 4.21.
`CC1=C(CCCC(=O)NCCCN2CCN(CCCNC(=O)CCCC3=C(C)C(=O)c4ccccc4C3=O)CC2)C(=O)c2ccccc2C1=O`: in test [1], the negative-log IC50 (pIC50) is 5.35. For the same compound, the pEC50 in test [2] is 4.86; in test [3] it was 4.89.
Turning to `CC1=C(CCCCC(=O)NCCCN2CCN(CCCNC(=O)CCCCC3=C(C)C(=O)c4ccccc4C3=O)CC2)C(=O)c2ccccc2C1=O`, the negative-log IC50 (pIC50) in test [1] is 5.95. In addition, the pEC50 in test [2] was 5.14; in test [3] it was 4.59.
Turning to `CC1=C(CCC(=O)N2CCN(C)CC2)C(=O)c2ccccc2C1=O`, the pIC50 in test [1] is below 4.30. Besides, the figures for the pEC50 in test [2] and in test [3] were 5.02 and 4.15, respectively.
As to `CC1=C(CCCCC(=O)NCCCNCCCNC(=O)CCCCC2=C(C)C(=O)c3cccc(O)c3C2=O)C(=O)c2c(O)cccc2C1=O`, the pIC50 in test [1] is 6.35. Besides, the pEC50 was 5.96 in test [2] and 5.37 in test [3].
For `CC1=C(NCCCCN)C(=O)c2c(O)cccc2C1=O`, in that order: below 4.24, below 4.90 and below 4.90.
For `CC1=C(CCCC(=O)NCCCN2CCN(C)CC2)C(=O)c2ccccc2C1=O`, the pIC50 in test [1] is 4.36. In addition, the pEC50 is 4.34 in test [2] and below 4.12 in test [3].
